The format of data set [1] is in vivo. The following applies: human, plasma, sc. The method in brief: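 Type 1 diabetic subjects dosed sc once daily for 4 weeks, from 0.6 mg/day rising 0.6 mg weekly to 0.6, 1.2 or 1.8 mg. Plasma taken pre-dose and 2–60 h after the final steady-state dose; sandwich ELISA with N- and C-terminal monoclonals, LLOQ 30 pmol/L. Non-compartmental: trapezoidal AUC, observed Cmax/tmax, CL/F = dose/AUC0–24 h, Vz/F = (CL/F)/λz.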

For data set [2] the following is noted: cited from earlier work.

The structures appear in SMILES notation. Read-outs that look alike come from different tables or passages of the source.

The Vd/F is the volume of distribution divided by bioavailability. A word on the CL/F: it is the apparent clearance, not corrected for the fraction that reaches the circulation.

For the compound `CCCCCCCCCCCCCCCC(=O)N[C@@H](CCC(=O)NCCCC[C@H](NC(=O)[C@H](C)NC(=O)[C@H](C)NC(=O)[C@H](CCC(N)=O)NC(=O)CNC(=O)[C@H](CCC(=O)O)NC(=O)[C@H](CC(C)C)NC(=O)[C@H](Cc1ccc(O)cc1)NC(=O)[C@H](CO)NC(=O)[C@H](CO)NC(=O)[C@@H](NC(=O)[C@H](CC(=O)O)NC(=O)[C@H](CO)NC(=O)[C@@H](NC(=O)[C@H](Cc1ccccc1)NC(=O)[C@@H](NC(=O)CNC(=O)[C@H](CCC(=O)O)NC(=O)[C@H](C)NC(=O)[C@@H](N)Cc1cnc[nH]1)[C@@H](C)O)[C@@H](C)O)C(C)C)C(=O)N[C@@H](CCC(=O)O)C(=O)N[C@@H](Cc1ccccc1)C(=O)N[C@H](C(=O)N[C@@H](C)C(=O)N[C@@H](Cc1c[nH]c2ccccc12)C(=O)N[C@@H](CC(C)C)C(=O)N[C@H](C(=O)N[C@@H](CCCNC(=N)N)C(=O)NCC(=O)N[C@@H](CCCNC(=N)N)C(=O)NCC(=O)O)C(C)C)[C@@H](C)CC)C(=O)O` [Liraglutide, liraglutide], the Vd/F in data set [1] turned out to be 27.4 L; in data set [1] (0.6 mg), 27 L; in data set [1] (1.2 mg), 26 L; in data set [1] (1.8 mg) it was 29.3 L. In addition, the “V z/F” value in data set [2] (healthy volunteers and subjects with T2D, previous studies) was 11 to 17 L. Also, the CL/F in data set [2] (studies with healthy volunteers and subjects with T2D) is listed as 1.2 L/h.

These data come from publication PMC5069309 (Clinical Pharmacokinetics, 2016).
